Screening data: PubChem, several laboratories
This is a sample that favours compounds with a hit; in the whole collection about 1.2% have one here.
proCasp7 act – procaspase-7 activators, primary screen, counter-screen for procaspase-3 activator project, biochemical, absorbance, HTS, human. Caspase-7 (Homo sapiens), P55210. actives 0.093% (n = 330,000). activation, % at 8.5 µM. recombinant procaspase-7, Ac-DEVD-pNA absorbance 405 nm; D23A/D198A/D206A triple mutant, cannot self-cleave; scale: DMSO 0, 5 µM enzyme 100;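 active = percent activation above the screen-wide mean plus 3 SD, cut at about 25% in these data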
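Material: Procaspase-7 triple mutant (PC-7 D3A) | Quantity: 2 µM procaspase-7 mutant as dispensed | Reagent: DEVD-pNA substrate | Times: 1 h preincubation, 2 h reaction | Technique: 405 nm absorbance of p-nitroaniline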
ASAP1 GAP inh – inhibitors of human ASAP1 ArfGAP activity, primary screen, biochemical, fluorescence polarization; inhibition, % at 16.5 µM; actives 0.19% (n = 360,000); ASAP1-stimulated ARF1 GTP hydrolysis, GDP FP detection; Arf-GAP with SH3 domain, ANK repeat and PH domain-containing protein 1 (Homo sapiens), …; in the data active = inhibition above about 25%;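 also: 0% = vehicle with enzyme and substrate and 100% = no enzyme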
CR mimetic SO – reduction of superoxide in aged yeast, primary screen, HTS; S. cerevisiae aged cells, superoxide DHE fluorescence; hits give low values; superoxide response (% of plate mean), % at 10 µM; actives 0.18% (n = 330,000);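 active = superoxide response under a set limit, about three screen SD below normal, cut at about 65% in these data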;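 also: yeast aged for seven days with compound at 30 °C before DHE staining; 100% = average MFI of all compound-treated wells on the plate with controls excluded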
LANA-H2A inh – blockers of LANA interaction with H2A/H2B – biochemical, FP readout, HTS, primary screen; cell-free LANA-H2A/H2B peptide, fluorescence polarization; inhibition, % (no concentration beside the values); AID 2629, 2010; actives 0.6% (n = 320,000); Protein LANA1 (Human herpesvirus 8 type P (isolate GK18)), Q9QR71; in the data active = inhibition mostly above about 10%, no sharp cut-off; inactive = mostly below about 6.7%
Target sequence (Q9QR71 whole entry, looked up): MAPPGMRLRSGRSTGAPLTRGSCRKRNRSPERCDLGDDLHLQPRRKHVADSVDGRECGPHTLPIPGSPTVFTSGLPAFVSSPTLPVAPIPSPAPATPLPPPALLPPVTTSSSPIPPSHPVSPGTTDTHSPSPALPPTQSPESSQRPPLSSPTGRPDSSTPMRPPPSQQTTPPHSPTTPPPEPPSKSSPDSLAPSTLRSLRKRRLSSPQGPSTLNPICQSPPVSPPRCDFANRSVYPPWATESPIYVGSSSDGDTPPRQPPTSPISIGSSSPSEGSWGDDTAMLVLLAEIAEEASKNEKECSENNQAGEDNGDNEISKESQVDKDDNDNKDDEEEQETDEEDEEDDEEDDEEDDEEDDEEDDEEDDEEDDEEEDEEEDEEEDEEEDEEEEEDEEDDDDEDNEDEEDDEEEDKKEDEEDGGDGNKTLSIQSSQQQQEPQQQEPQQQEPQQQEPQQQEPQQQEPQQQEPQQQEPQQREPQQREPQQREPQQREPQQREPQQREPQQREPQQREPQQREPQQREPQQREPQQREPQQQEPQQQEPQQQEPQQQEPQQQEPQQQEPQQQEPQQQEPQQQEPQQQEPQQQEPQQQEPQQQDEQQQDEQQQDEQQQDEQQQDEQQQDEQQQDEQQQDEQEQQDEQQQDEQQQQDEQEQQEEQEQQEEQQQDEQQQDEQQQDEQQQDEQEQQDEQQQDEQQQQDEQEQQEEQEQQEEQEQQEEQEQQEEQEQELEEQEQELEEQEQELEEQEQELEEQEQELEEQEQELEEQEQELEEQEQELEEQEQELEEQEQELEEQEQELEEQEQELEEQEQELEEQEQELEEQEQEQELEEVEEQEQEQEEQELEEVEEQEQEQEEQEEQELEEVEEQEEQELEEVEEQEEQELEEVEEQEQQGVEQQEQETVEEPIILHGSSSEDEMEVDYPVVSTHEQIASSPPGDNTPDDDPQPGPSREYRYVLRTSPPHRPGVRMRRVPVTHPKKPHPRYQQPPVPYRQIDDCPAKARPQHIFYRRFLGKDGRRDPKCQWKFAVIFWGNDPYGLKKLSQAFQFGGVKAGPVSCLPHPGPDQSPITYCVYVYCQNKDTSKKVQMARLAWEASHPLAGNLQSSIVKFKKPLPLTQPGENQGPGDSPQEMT
ARFGAP1 inh – inhibitors of rat ARFGAP1 GAP activity, primary screen, biochemical, fluorescence polarization, GDP tracer | Arfgap1-stimulated ARF1 GTP hydrolysis, GDP FP detection | AID 651572, 2012 | actives 0.26% (n = 360,000) | inhibition, % at 16.5 µM;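 active = inhibition above a per-plate limit, mean inhibition of low control wells plus 3 SD, cut at about 25% in these data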;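 also: 0% = DMSO wells with enzyme and 100% = wells lacking Arfgap1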
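Material – truncated rat Arfgap1 GAP domain · Buffer or medium – HEPES-based buffer, pH 7.5 · Reagent – human ARF1(Δ1-17)-GTP substrate · Dosing – 16.5 µM single point, 1.26% DMSO · Schedule – GTP hydrolysis reaction 2 h at 25 °C · Technique – GDP detection by fluorescence polarization · Benchmarks – No-Arfgap1 wells (100%) versus DMSO full-reaction wells (0%) · Repeats – single replicate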
procasp3 activ – activators of human procaspase-3 D3A mutant, primary screen, biochemical, absorbance, PC-3 D3A mutant, single concentration | activation, % at 8.5 µM | AID 463141, 2010 | recombinant procaspase-3 D3A, Ac-DEVD-pNA absorbance 405 nm | actives 0.11% (n = 330,000) | Caspase-3 (Homo sapiens), P42574;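 active = activation above the mean of all tested compounds plus 3 SD, cut at about 21% in these data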;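 also: 0% = DMSO alone and 100% = DMSO wells spiked with extra 5 µM PC-3 D3A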
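Assay system – Procaspase-3 D3A mutant · Benchmarks – DMSO low control, extra-enzyme high control · Technique – 405 nm absorbance of p-nitroaniline, reads at 0 and 120 min · Doses – 8.5 µM nominal · Measure – % activation between DMSO and enzyme-spiked controls · Also added – Ac-DEVD-pNA chromogenic peptide substrate · Schedule – 1 h compound preincubation, 2 h substrate hydrolysis at 25 °C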
ARFGAP1 inh conf – ARFGAP1 inhibitor hit confirmation, biochemical, fluorescence polarization, triplicate; shares compounds with ARFGAP1 inh; inhibition, % at 16.5 µM; actives 30% (n = 890); ARFGAP1-stimulated ARF1 GTP hydrolysis, GDP tracer FP; AID 651608, 2012;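 active = average inhibition over triplicates above the hit cutoff set in the earlier primary screen, cut at about 25% in these data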;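 also: 0% = Arfgap1 plus ARF1-GTP with DMSO and 100% = wells lacking Arfgap1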
Numbers without * were called inactive.

Results for CNc1nc(-c2c[nH]c3ccccc23)cs1 ?
proCasp7 act: -18.3; ASAP1 GAP inh: 10.5; CR mimetic SO: 95.1; LANA-H2A inh: 2.4; ARFGAP1 inh: 30.8*; procasp3 activ: -16.5; ARFGAP1 inh conf: 0.9

How did CCOC(=O)C1=C(C(=O)OCC)C2N(Cc3ccc(C(F)(F)F)cc3)c3ccccc3[C@@]23C[C@@H](C(=O)OC)N(S(=O)(=O)c2cccs2)C3=N1 (stereo partly drawn) do in these assays?
ASAP1 GAP inh: -13.2; ARFGAP1 inh: 7.7

What do the screens show for `COc1ccc(-c2cc(NC=O)c3ncc(-c4ccc(C(C)=O)cc4)n3c2)cn1`?
ASAP1 GAP inh: 20.5; ARFGAP1 inh: 29.2*; ARFGAP1 inh conf: 34.3*

What do the screens show for `Cc1c(C(=O)Nc2ccc3nc(N4CCOCC4)sc3c2)oc2ccccc12`?
proCasp7 act: -5.2; ASAP1 GAP inh: 8.3; CR mimetic SO: 115.3; LANA-H2A inh: -1.1; ARFGAP1 inh: -8.0; procasp3 activ: -0.1

Results for O=C(Cc1c[nH]c2ccccc12)Nc1ccc(Nc2cccnc2)c(-c2cc(F)cc(F)c2)c1 ?
ASAP1 GAP inh: 4.6; ARFGAP1 inh: 25.1*; ARFGAP1 inh conf: 20.1

How did Cc1cccc(C(=O)Nc2sc3c(c2C(=O)O)CCC3)c1 do in these assays?
proCasp7 act: -10.8; ASAP1 GAP inh: -4.6; CR mimetic SO: 121.3; LANA-H2A inh: -2.0; ARFGAP1 inh: -8.0; procasp3 activ: 0.8

Results for CC(OC(=O)C1CCN(c2ccc(C(F)(F)F)cn2)CC1)C(=O)Nc1cccc([N+](=O)[O-])c1 (stereo not drawn) ?
proCasp7 act: -3.6; ASAP1 GAP inh: -4.1; CR mimetic SO: 74.0; LANA-H2A inh: 1.6; ARFGAP1 inh: 26.7*; procasp3 activ: 5.4; ARFGAP1 inh conf: 9.4

How did O=C(NCc1cccs1)c1ccc(CS(=O)Cc2ccc(Cl)cc2)o1 (stereo not drawn) do in these assays?
ASAP1 GAP inh: 5.1; ARFGAP1 inh: -10.1

How did C[C@@H]1ON(C)[C@H]2C[C@H]3c4[nH]c5cccc(-c6ccccc6F)c5c4CCN3C(=O)[C@@H]12 do in these assays?
ASAP1 GAP inh: -5.3; ARFGAP1 inh: 5.8

How did O=C(Cn1c2ccc(F)cc2c2nc3n(c(=O)c21)CCS3)Nc1ccc(Cl)cc1F do in these assays?
proCasp7 act: 1.1; ASAP1 GAP inh: 20.1; CR mimetic SO: 104.9; LANA-H2A inh: -3.3; ARFGAP1 inh: 41.6*; procasp3 activ: 1.1; ARFGAP1 inh conf: 56.8*

Results for Cc1c(C)c2ccc(OCC(=O)NCCc3c[nH]c4ccccc34)c(C)c2oc1=O ?
proCasp7 act: -3.0; ASAP1 GAP inh: 14.6; CR mimetic SO: 108.9; LANA-H2A inh: -3.5; ARFGAP1 inh: 25.3*; procasp3 activ: 8.0; ARFGAP1 inh conf: 6.5

Results for COC(=O)c1ccccc1NC(=O)CN1CCC(n2nnc3cc(C(F)(F)F)ccc32)CC1 ?
proCasp7 act: -3.0; ASAP1 GAP inh: 5.4; CR mimetic SO: 101.4; LANA-H2A inh: 1.2; ARFGAP1 inh: 8.5; procasp3 activ: -1.4

What do the screens show for `CCOC(=O)N1CCN(S(=O)(=O)c2ccc(OC)c(Cl)c2Cl)CC1`?
proCasp7 act: -2.5; ASAP1 GAP inh: 1.9; CR mimetic SO: 102.0; LANA-H2A inh: 2.0; ARFGAP1 inh: -4.5; procasp3 activ: -6.4

What do the screens show for `O=C(N/N=C/c1ccccc1Br)C1CC1`?
proCasp7 act: 6.9; ASAP1 GAP inh: 3.2; CR mimetic SO: 95.0; LANA-H2A inh: -0.7; ARFGAP1 inh: 8.3; procasp3 activ: 1.0

Results for CC1=C(C(=O)N(C)C)CC(CC(=O)NCc2cccc3ccccc23)C(=O)N1CCCN1CCCC1=O (stereo not drawn) ?
ASAP1 GAP inh: 5.5; ARFGAP1 inh: -4.7

What do the screens show for `CCN(c1ccc(C)c(C)c1)S(=O)(=O)c1ccc2c(c1)CCN2C(=O)CCC(=O)O`?
proCasp7 act: 1.0; ASAP1 GAP inh: 2.4; CR mimetic SO: 91.3; LANA-H2A inh: 6.3; ARFGAP1 inh: 28.6*; procasp3 activ: -8.5; ARFGAP1 inh conf: -5.1

How did Cc1ccc2nc(N3C(=O)C(O)=C(C(=O)c4ccc(C)o4)C3c3cccc(O)c3)sc2c1 (stereo not drawn) do in these assays?
proCasp7 act: -8.3; ASAP1 GAP inh: 18.9; CR mimetic SO: 119.9; LANA-H2A inh: -3.4; ARFGAP1 inh: 34.3*; procasp3 activ: 3.8; ARFGAP1 inh conf: 51.5*

What do the screens show for `CC(C)(C)C(=O)c1c(N)[nH]c(C(=O)c2ccccc2)c1-c1ccc([N+](=O)[O-])cc1`?
ASAP1 GAP inh: -13.4; ARFGAP1 inh: 1.5

How did CC1Cc2ccccc2N1C(=O)CN1CCC(n2nnc3cc(C(F)(F)F)ccc32)CC1 (stereo not drawn) do in these assays?
proCasp7 act: 21.8; ASAP1 GAP inh: 3.5; CR mimetic SO: 93.9; LANA-H2A inh: 1.7; ARFGAP1 inh: 27.9*; procasp3 activ: -12.1; ARFGAP1 inh conf: 7.8

What do the screens show for `CN(C)CCNC(=O)c1cccc(-c2cnc3c(NC=O)cc(-c4ccc(F)cc4)cn23)c1`?
ASAP1 GAP inh: -3.1; ARFGAP1 inh: -1.5

What do the screens show for `O=C(c1ccccc1)N1CCC2CCN(CCc3ccccc3)CC21` (stereo not drawn)?
ASAP1 GAP inh: -7.9; ARFGAP1 inh: 1.5

What do the screens show for `Nc1ccc2cc3[nH]c4cc(N)ccc4c3nc2c1`?
ASAP1 GAP inh: 11.5; ARFGAP1 inh: 46.4*; ARFGAP1 inh conf: 73.2*
